Laboratory results published in ChEMBL document CHEMBL1143428, “Extended-spectrum-beta-lactamase-producing Enterobacteriaceae strains in various types of private health care centers” (2007).
≈ marks a conversion by molar mass, not a printed value.

Tests used:
Type in all cases: functional
Klebsiella aerogenes [1] = experiment: Antimicrobial activity against Enterobacter aerogenes Ea1 expressing TEM-24b AmpC +/- TEM-1 or TEM-2 gene
Outline: (§1)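 β-Lactam MICs (μg/ml) measured against clinical Enterobacteriaceae isolates collected from private health care centers. Enzyme content of each isolate was assigned by isoelectric focusing, PCR with blaTEM/blaSHV/blaCTX-M primers and sequencing, with cloning to separate coexisting TEM or SHV genes. In combination tests, the β-lactamase inhibitor clavulanic acid was held at a fixed 2 μg/ml.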

Klebsiella aerogenes [2] = experiment: Antimicrobial activity against Enterobacter aerogenes Ea1 expressing TEM-24b gene
Outline: (§2)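 Clinical isolates from private health care centers. β-Lactamase content was assigned by isoelectric focusing, PCR with blaTEM-, blaSHV- and blaCTX-M-specific primers, and sequencing. MICs (μg/ml) were reported for amoxicillin, cefoxitin, cefotaxime, ceftazidime, imipenem and ertapenem. Amoxicillin, cefotaxime and ceftazidime were also tested with clavulanic acid held at a fixed 2 μg/ml.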

Klebsiella aerogenes [3] = experiment: Antimicrobial activity against Enterobacter aerogenes Ea2 expressing TEM-3 AmpC gene; outline: as §2
Klebsiella aerogenes [4] = experiment: Antimicrobial activity against Enterobacter aerogenes Ea2 expressing TEM-3 gene; outline: as §2
Escherichia coli [5] = experiment: Antimicrobial activity against Escherichia coli Ec1 containing pEc1-A plasmid expressing CTX-M-15 TEM-1 OXA-1 gene; outline: as §1
Escherichia coli [6] = experiment: Antimicrobial activity against Escherichia coli Ec2 containing pEc1-B plasmid expressing CTX-M-15 TEM-1 OXA-1 gene; outline: as §2
Escherichia coli [7] = experiment: Antimicrobial activity against Escherichia coli Ec2-a containing pEc1-C plasmid expressing CTX-M-15 OXA-1 gene; outline: as §2
Escherichia coli [8] = experiment: Antimicrobial activity against Escherichia coli Ec2 containing pEc1-D plasmid expressing CTX-M-15 TEM-1 OXA-1gene; outline: as §1
Escherichia coli [9] = experiment: Antimicrobial activity against Escherichia coli Ec3 expressing CTX-M-15 TEM-1 OXA-1 gene; outline: as §1
Escherichia coli [10] = experiment: Antimicrobial activity against Escherichia coli Ec4 expressing CTX-M-1 AmpC gene; outline: as §1
Escherichia coli [11] = experiment: Antimicrobial activity against Escherichia coli Ec5 expressing CTX-M-2 TEM-1 gene; outline: as §1
Escherichia coli [12] = experiment: Antimicrobial activity against Escherichia coli Ec7 expressing SHV-12 IRT-6 gene; outline: as §2
Escherichia coli [13] = experiment: Antimicrobial activity against Escherichia coli Ec8 expressing TEM-21 AmpC gene; outline: as §2
Escherichia coli [14] = experiment: Antimicrobial activity against Escherichia coli Ec9 expressing TEM-24b TEM-26 gene; outline: as §1
Escherichia coli [15] = experiment: Antimicrobial activity against Escherichia coli Ec10 expressing TEM-24b gene; outline: as §1
Klebsiella pneumoniae [16] = experiment: Antimicrobial activity against Klebsiella pneumoniae Kp1 expressing SHV-4 gene; outline: as §1
Klebsiella pneumoniae [17] = experiment: Antimicrobial activity against Klebsiella pneumoniae Kp2 expressing TEM-15 gene; outline: as §1
Klebsiella pneumoniae [18] = experiment: Antimicrobial activity against Klebsiella pneumoniae Kp2 expressing TEM-15 TEM-17 TEM-1 gene; outline: as §1
Klebsiella pneumoniae [19] = experiment: Antimicrobial activity against Klebsiella pneumoniae Kp3 expressing SHV-2a TEM-1 gene; outline: as §1
Klebsiella pneumoniae [20] = experiment: Antimicrobial activity against Klebsiella pneumoniae Kp4 expressing SHV-12 SHV-1 and plasmid-mediated cephalosporinase CMY-4; outline: as §1
Klebsiella pneumoniae [21] = experiment: Antimicrobial activity against Klebsiella pneumoniae Kp5 expressing plasmid-mediated cephalosporinase ACC-1 and TEM-1; outline: as §1
Proteus mirabilis [22] = experiment: Antimicrobial activity against Proteus mirabilis Pm1-Pm3 expressing TEM-24b gene; outline: as §2
Proteus mirabilis [23] = experiment: Antimicrobial activity against Proteus mirabilis Pm4 expressing TEM-21 gene; outline: as §2
Enterobacter cloacae = experiment: Antimicrobial activity against Enterobacter cloacae Ecl1 expressing TEM-24b AmpC TEM-1 gene; outline: as §1
Morganella morganii = experiment: Antimicrobial activity against Morganella morganii expressing TEM-24b AmpC gene; outline: as §1
Klebsiella oxytoca = experiment: Antimicrobial activity against Klebsiella oxytoca expressing TEM-11 gene; outline: as §2
Escherichia coli [24] = experiment: Antimicrobial activity against Escherichia coli Ec6 expressing CTX-M-14 gene; outline: as §1

Row | Compound | MIC (Klebsiella aerogenes [1]) [µg/mL] | MIC (Klebsiella aerogenes [2]) [µg/mL] | MIC (Klebsiella aerogenes [3]) [µg/mL] | MIC (Klebsiella aerogenes [4]) [µg/mL] | MIC (Escherichia coli [6]) [µg/mL] | MIC (Escherichia coli [7]) [µg/mL] | MIC (Escherichia coli [8]) [µg/mL] | MIC (Escherichia coli [9]) [µg/mL] | MIC (Escherichia coli [10]) [µg/mL] | MIC (Escherichia coli [11]) [µg/mL] | MIC (Escherichia coli [12]) [µg/mL] | MIC (Escherichia coli [13]) [µg/mL] | MIC (Escherichia coli [14]) [µg/mL] | MIC (Klebsiella pneumoniae [16]) [µg/mL] | MIC (Klebsiella pneumoniae [17]) [µg/mL] | MIC (Klebsiella pneumoniae [18]) [µg/mL] | MIC (Klebsiella pneumoniae [19]) [µg/mL] | MIC (Klebsiella pneumoniae [20]) [µg/mL] | MIC (Klebsiella pneumoniae [21]) [µg/mL] | MIC (Proteus mirabilis [22]) [µg/mL] | further results
1 | CO/N=C(\C(=O)N[C@@H]1C(=O)N2C(C(=O)O)=C(COC(C)=O)CS[C@H]12)c1csc(N)n1 [CEFOTAXIME] | 1 (≈ 2.2 µM) | 1 (≈ 2.2 µM) | 4 (≈ 8.78 µM) | 0.2 (≈ 0.439 µM) | 64 (≈ 141 µM) | 256 (≈ 562 µM) | 2 (≈ 4.39 µM) | 512 (≈ 1120 µM) | 64 (≈ 141 µM) | 32 (≈ 70.3 µM) | 16 (≈ 35.1 µM) | 32 (≈ 70.3 µM) | 1 (≈ 2.2 µM) | 8 (≈ 17.6 µM) | 8 (≈ 17.6 µM) | 64 (≈ 141 µM) | 2 (≈ 4.39 µM) | 16 (≈ 35.1 µM) | 8 (≈ 17.6 µM) | 0.5 (≈ 1.1 µM) | MIC (Escherichia coli [5]): 256 µg/mL (≈ 562 µM); MIC (Escherichia coli [15]): 2 µg/mL (≈ 4.39 µM); MIC (Proteus mirabilis [23]): 2 µg/mL (≈ 4.39 µM); MIC (Enterobacter cloacae): 64 µg/mL (≈ 141 µM); MIC (Morganella morganii): 16 µg/mL (≈ 35.1 µM); MIC (Klebsiella oxytoca): 1 µg/mL (≈ 2.2 µM); MIC (Escherichia coli [24]): 32 µg/mL (≈ 70.3 µM)
2 | CO[C@@]1(NC(=O)Cc2cccs2)C(=O)N2C(C(=O)O)=C(COC(N)=O)CS[C@@H]21 [CEFOXITIN] | 512 (≈ 1200 µM) | 8 (≈ 18.7 µM) | 128 (≈ 299 µM) | 32 (≈ 74.9 µM) | 8 (≈ 18.7 µM) | 8 (≈ 18.7 µM) | 32 (≈ 74.9 µM) | 32 (≈ 74.9 µM) | 64 (≈ 150 µM) | 4 (≈ 9.36 µM) | 64 (≈ 150 µM) | 128 (≈ 299 µM) | 4 (≈ 9.36 µM) | 16 (≈ 37.4 µM) | 4 (≈ 9.36 µM) | 64 (≈ 150 µM) | 4 (≈ 9.36 µM) | 32 (≈ 74.9 µM) | 8 (≈ 18.7 µM) | 2 (≈ 4.68 µM) | MIC (Escherichia coli [5]): 4 µg/mL (≈ 9.36 µM); MIC (Escherichia coli [15]): 8 µg/mL (≈ 18.7 µM); MIC (Proteus mirabilis [23]): 4 µg/mL (≈ 9.36 µM); MIC (Enterobacter cloacae): 512 µg/mL (≈ 1200 µM); MIC (Morganella morganii): 128 µg/mL (≈ 299 µM); MIC (Klebsiella oxytoca): 8 µg/mL (≈ 18.7 µM); MIC (Escherichia coli [24]): 4 µg/mL (≈ 9.36 µM)
3 | CC(C)(O/N=C(\C(=O)N[C@@H]1C(=O)N2C(C(=O)[O-])=C(C[n+]3ccccc3)CS[C@H]12)c1csc(N)n1)C(=O)O [CEFTAZIDIME] | 256 (≈ 468 µM) | 128 (≈ 234 µM) | 16 (≈ 29.3 µM) | 16 (≈ 29.3 µM) | 16 (≈ 29.3 µM) | 256 (≈ 468 µM) | 1 (≈ 1.83 µM) | 256 (≈ 468 µM) | 8 (≈ 14.6 µM) | 1 (≈ 1.83 µM) | 128 (≈ 234 µM) | 64 (≈ 117 µM) | 128 (≈ 234 µM) | 128 (≈ 234 µM) | 32 (≈ 58.5 µM) | 512 (≈ 937 µM) | 256 (≈ 468 µM) | 4 (≈ 7.32 µM) | 64 (≈ 117 µM) | 8 (≈ 14.6 µM) | MIC (Escherichia coli [5]): 64 µg/mL (≈ 117 µM); MIC (Escherichia coli [15]): 256 µg/mL (≈ 468 µM); MIC (Proteus mirabilis [23]): 1 µg/mL (≈ 1.83 µM); MIC (Enterobacter cloacae): 512 µg/mL (≈ 937 µM); MIC (Morganella morganii): 128 µg/mL (≈ 234 µM); MIC (Klebsiella oxytoca): 128 µg/mL (≈ 234 µM); MIC (Escherichia coli [24]): 4 µg/mL (≈ 7.32 µM)
4 | C[C@@H](O)[C@H]1C(=O)N2C(C(=O)O)=C(S[C@@H]3CN[C@H](C(=O)Nc4cccc(C(=O)O)c4)C3)[C@H](C)[C@H]12 [ERTAPENEM] | 0.05 (≈ 0.105 µM) | 0.02 (≈ 0.0421 µM) | 0.2 (≈ 0.421 µM) | 0.02 (≈ 0.0421 µM) | 0.1 (≈ 0.21 µM) | 0.2 (≈ 0.421 µM) | 0.05 (≈ 0.105 µM) | 0.1 (≈ 0.21 µM) | 0.05 (≈ 0.105 µM) | 0.05 (≈ 0.105 µM) | 0.2 (≈ 0.421 µM) | 0.1 (≈ 0.21 µM) | ≤ 0.01 | 0.02 (≈ 0.0421 µM) | 0.02 (≈ 0.0421 µM) | 0.1 (≈ 0.21 µM) | 0.02 (≈ 0.0421 µM) | 0.01 (≈ 0.021 µM) | 0.05 (≈ 0.105 µM) | 0.01 (≈ 0.021 µM) | MIC (Escherichia coli [5]): 0.05 µg/mL (≈ 0.105 µM); MIC (Escherichia coli [15]): 0.02 µg/mL (≈ 0.0421 µM); MIC (Proteus mirabilis [23]): 0.01 µg/mL (≈ 0.021 µM); MIC (Enterobacter cloacae): 0.5 µg/mL (≈ 1.05 µM); MIC (Morganella morganii): 0.02 µg/mL (≈ 0.0421 µM); MIC (Klebsiella oxytoca): 0.1 µg/mL (≈ 0.21 µM); MIC (Escherichia coli [24]): 0.02 µg/mL (≈ 0.0421 µM)
5 | C[C@@H](O)[C@H]1C(=O)N2C(C(=O)O)=C(SCCNC=N)C[C@H]12 [IMIPENEM ANHYDROUS] | 0.5 (≈ 1.67 µM) | 0.5 (≈ 1.67 µM) | 1 (≈ 3.34 µM) | 0.5 (≈ 1.67 µM) | 0.5 (≈ 1.67 µM) | 0.5 (≈ 1.67 µM) | 0.5 (≈ 1.67 µM) | 0.5 (≈ 1.67 µM) | 1 (≈ 3.34 µM) | 0.5 (≈ 1.67 µM) | 0.5 (≈ 1.67 µM) | 0.5 (≈ 1.67 µM) | 0.5 (≈ 1.67 µM) | 0.5 (≈ 1.67 µM) | 0.5 (≈ 1.67 µM) | 0.5 (≈ 1.67 µM) | 1 (≈ 3.34 µM) | 1 (≈ 3.34 µM) | 0.5 (≈ 1.67 µM) | 1 (≈ 3.34 µM) | MIC (Proteus mirabilis [23]): 1 µg/mL (≈ 3.34 µM); MIC (Enterobacter cloacae): 1 µg/mL (≈ 3.34 µM); MIC (Morganella morganii): 4 µg/mL (≈ 13.4 µM); MIC (Klebsiella oxytoca): 0.5 µg/mL (≈ 1.67 µM); MIC (Escherichia coli [24]): 0.5 µg/mL (≈ 1.67 µM)
